{"source": "ChEMBL document CHEMBL2396544", "about": "“1,4-Diaryl-substituted triazoles as cyclooxygenase-2 inhibitors: Synthesis, biological evaluation and molecular modeling studies” (Bioorg Med Chem, 2013)", "key": {"[1]": {"assay": "Selectivity index, ratio of IC50 for ovine COX1 to IC50 for human recombinant COX2", "in_short": "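Ovine COX-1 and human recombinant COX-2 tested in parallel with a fluorescent COX inhibitor screening kit. […] The index is the COX-1 IC50 divided by the COX-2 IC50.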"}, "[2]": {"target": "T1, Prostaglandin G/H synthase 1 (Ovis aries, UniProt P05979)", "T1 sequence (P05979 whole entry)": "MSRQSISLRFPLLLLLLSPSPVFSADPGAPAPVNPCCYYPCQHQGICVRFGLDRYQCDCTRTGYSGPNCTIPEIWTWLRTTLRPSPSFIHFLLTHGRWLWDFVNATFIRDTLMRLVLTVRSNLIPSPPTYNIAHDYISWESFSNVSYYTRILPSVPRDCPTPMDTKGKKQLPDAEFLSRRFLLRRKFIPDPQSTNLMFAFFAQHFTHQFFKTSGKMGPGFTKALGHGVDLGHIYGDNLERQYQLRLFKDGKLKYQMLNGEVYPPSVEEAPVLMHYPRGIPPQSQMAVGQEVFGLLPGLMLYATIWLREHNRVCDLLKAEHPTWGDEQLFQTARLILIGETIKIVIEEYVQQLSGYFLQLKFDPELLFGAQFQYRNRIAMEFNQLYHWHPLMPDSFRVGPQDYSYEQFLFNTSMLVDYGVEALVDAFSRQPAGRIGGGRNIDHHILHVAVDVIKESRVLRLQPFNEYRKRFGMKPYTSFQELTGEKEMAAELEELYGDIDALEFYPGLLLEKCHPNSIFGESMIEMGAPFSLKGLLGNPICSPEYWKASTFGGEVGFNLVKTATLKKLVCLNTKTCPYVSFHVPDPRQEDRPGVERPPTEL", "assay": "Inhibition of ovine COX1 by fluorescence assay", "in_short": "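Ovine COX-1 tested in vitro with a fluorescent COX-1/COX-2 inhibitor screening kit. Each value is the mean of three determinations, with deviation from the mean under 10%.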"}, "[3]": {"target": "T2, Prostaglandin G/H synthase 2 (Homo sapiens, UniProt P35354)", "T2 sequence (P35354 whole entry)": "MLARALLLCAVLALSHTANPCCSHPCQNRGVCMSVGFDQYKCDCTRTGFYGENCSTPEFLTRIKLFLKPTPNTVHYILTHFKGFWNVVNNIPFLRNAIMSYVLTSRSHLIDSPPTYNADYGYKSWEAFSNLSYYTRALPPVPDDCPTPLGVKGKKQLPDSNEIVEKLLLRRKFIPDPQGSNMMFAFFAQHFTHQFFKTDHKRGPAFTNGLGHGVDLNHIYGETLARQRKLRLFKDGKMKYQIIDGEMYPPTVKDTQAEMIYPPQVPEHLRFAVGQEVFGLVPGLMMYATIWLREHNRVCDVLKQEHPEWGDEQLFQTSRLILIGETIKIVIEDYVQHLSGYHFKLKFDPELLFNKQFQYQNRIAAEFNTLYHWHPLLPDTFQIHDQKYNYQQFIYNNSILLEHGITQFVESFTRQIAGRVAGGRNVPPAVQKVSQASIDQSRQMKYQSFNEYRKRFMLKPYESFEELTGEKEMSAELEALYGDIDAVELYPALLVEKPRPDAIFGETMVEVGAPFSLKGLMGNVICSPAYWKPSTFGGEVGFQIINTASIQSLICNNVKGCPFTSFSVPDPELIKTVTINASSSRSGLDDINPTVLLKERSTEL", "assay": "Inhibition of human recombinant COX2 by fluorescence assay"}}}
{"compound": "NS(=O)(=O)c1ccc(-n2cc(-c3ccc(F)cc3)nn2)cc1", "values": [{"measurement": "Ratio IC50", "setting": "[1]", "value": "> 7.4"}, {"measurement": "IC50", "setting": "[2]", "value": "> 100", "unit": "µM"}, {"measurement": "IC50", "setting": "[3]", "value": 13.5, "unit": "µM"}]}
{"compound": "NS(=O)(=O)c1ccc(Cn2cc(-c3ccc(F)cc3)nn2)cc1", "values": [{"measurement": "Ratio IC50", "setting": "[1]", "value": 13.3}, {"measurement": "IC50", "setting": "[2]", "value": 20, "unit": "µM"}, {"measurement": "IC50", "setting": "[3]", "value": 1.5, "unit": "µM"}]}
{"compound": "Cc1ccc(-c2cn(CCc3ccc(S(N)(=O)=O)cc3)nn2)cc1", "values": [{"measurement": "Ratio IC50", "setting": "[1]", "value": "> 29"}, {"measurement": "IC50", "setting": "[2]", "value": "> 100", "unit": "µM"}, {"measurement": "IC50", "setting": "[3]", "value": 3.4, "unit": "µM"}]}
{"compound": "COc1ccc(-c2cn(Cc3ccc(S(N)(=O)=O)cc3)nn2)cc1", "values": [{"measurement": "Ratio IC50", "setting": "[1]", "value": "> 7.7"}, {"measurement": "IC50", "setting": "[2]", "value": "> 100", "unit": "µM"}, {"measurement": "IC50", "setting": "[3]", "value": 13, "unit": "µM"}]}
{"compound": "NS(=O)(=O)c1ccc(Cn2cc(-c3ccc(Cl)cc3)nn2)cc1", "values": [{"measurement": "Ratio IC50", "setting": "[1]", "value": "> 3.6"}, {"measurement": "IC50", "setting": "[2]", "value": "> 100", "unit": "µM"}, {"measurement": "IC50", "setting": "[3]", "value": 28, "unit": "µM"}]}
{"compound": "NS(=O)(=O)c1ccc(Cn2cc(-c3ccccc3)nn2)cc1", "values": [{"measurement": "Ratio IC50", "setting": "[1]", "value": 6}, {"measurement": "IC50", "setting": "[2]", "value": 39, "unit": "µM"}, {"measurement": "IC50", "setting": "[3]", "value": 6.5, "unit": "µM"}]}
{"compound": "NS(=O)(=O)c1ccc(CCn2cc(-c3ccccc3)nn2)cc1", "values": [{"measurement": "Ratio IC50", "setting": "[1]", "value": "> 91"}, {"measurement": "IC50", "setting": "[2]", "value": "> 100", "unit": "µM"}, {"measurement": "IC50", "setting": "[3]", "value": 1.1, "unit": "µM"}]}
{"compound": "NS(=O)(=O)c1ccc(CCn2cc(-c3ccc(Cl)cc3)nn2)cc1", "values": [{"measurement": "Ratio IC50", "setting": "[1]", "value": "> 588"}, {"measurement": "IC50", "setting": "[2]", "value": "> 100", "unit": "µM"}, {"measurement": "IC50", "setting": "[3]", "value": 0.17, "unit": "µM"}]}
{"compound": "NS(=O)(=O)c1ccc(-n2cc(-c3ccccc3)nn2)cc1", "values": [{"measurement": "Ratio IC50", "setting": "[1]", "value": "> 77"}, {"measurement": "IC50", "setting": "[2]", "value": "> 100", "unit": "µM"}, {"measurement": "IC50", "setting": "[3]", "value": 1.3, "unit": "µM"}]}
{"compound": "Cc1ccc(-c2cn(-c3ccc(S(N)(=O)=O)cc3)nn2)cc1", "values": [{"measurement": "Ratio IC50", "setting": "[1]", "value": 4.6}, {"measurement": "IC50", "setting": "[2]", "value": 65, "unit": "µM"}, {"measurement": "IC50", "setting": "[3]", "value": 14, "unit": "µM"}]}
{"compound": "NS(=O)(=O)c1ccc(-n2cc(-c3ccc(Cl)cc3)nn2)cc1", "values": [{"measurement": "Ratio IC50", "setting": "[1]", "value": 16.1}, {"measurement": "IC50", "setting": "[2]", "value": 21, "unit": "µM"}, {"measurement": "IC50", "setting": "[3]", "value": 1.3, "unit": "µM"}]}
{"compound": "Cc1ccc(-c2cn(Cc3ccc(S(N)(=O)=O)cc3)nn2)cc1", "values": [{"measurement": "Ratio IC50", "setting": "[1]", "value": "> 83"}, {"measurement": "IC50", "setting": "[2]", "value": "> 100", "unit": "µM"}, {"measurement": "IC50", "setting": "[3]", "value": 1.2, "unit": "µM"}]}
{"compound": "COc1ccc(-c2cn(CCc3ccc(S(N)(=O)=O)cc3)nn2)cc1", "values": [{"measurement": "Ratio IC50", "setting": "[1]", "value": "> 3.7"}, {"measurement": "IC50", "setting": "[2]", "value": "> 100", "unit": "µM"}, {"measurement": "IC50", "setting": "[3]", "value": 27, "unit": "µM"}]}
{"compound": "NS(=O)(=O)c1ccc(CCn2cc(-c3ccc(F)cc3)nn2)cc1", "values": [{"measurement": "Ratio IC50", "setting": "[1]", "value": "> 100"}, {"measurement": "IC50", "setting": "[2]", "value": "> 100", "unit": "µM"}, {"measurement": "IC50", "setting": "[3]", "value": 1, "unit": "µM"}]}
{"compound": "COc1ccc(-c2cn(-c3ccc(S(N)(=O)=O)cc3)nn2)cc1", "values": [{"measurement": "Ratio IC50", "setting": "[1]", "value": "> 9.1"}, {"measurement": "IC50", "setting": "[2]", "value": "> 100", "unit": "µM"}, {"measurement": "IC50", "setting": "[3]", "value": 11, "unit": "µM"}]}
